For assay [1], the target named is Adenosine receptor A2a (Homo sapiens) (UniProt P29274). In words: Displacement of [3H]ZM241385 from human adenosine A2A receptor expressed in CHO cell membranes at 1 uM incubated for 60 mins by scintillation counting method. The gist of the method:
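Membranes from hA2A-CHO cells (50 μg protein/assay), deaminase-treated. Incubated with 1 nM [3H]ZM241385 in 50 mM Tris HCl, 10 mM MgCl2, pH 7.4 for 60 min at 4 °C. Nonspecific binding defined with 1 μM ZM241385. Test compounds at 1 μM, reported as percent inhibition. Filter separation; scintillation counting.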
(Loss of bound radioactivity is the signal in a displacement assay; it reports binding, not function.)

Assay [2] concerns the target T1, Adenosine receptor A2b (Homo sapiens) (UniProt P29275).
T1 sequence (whole entry): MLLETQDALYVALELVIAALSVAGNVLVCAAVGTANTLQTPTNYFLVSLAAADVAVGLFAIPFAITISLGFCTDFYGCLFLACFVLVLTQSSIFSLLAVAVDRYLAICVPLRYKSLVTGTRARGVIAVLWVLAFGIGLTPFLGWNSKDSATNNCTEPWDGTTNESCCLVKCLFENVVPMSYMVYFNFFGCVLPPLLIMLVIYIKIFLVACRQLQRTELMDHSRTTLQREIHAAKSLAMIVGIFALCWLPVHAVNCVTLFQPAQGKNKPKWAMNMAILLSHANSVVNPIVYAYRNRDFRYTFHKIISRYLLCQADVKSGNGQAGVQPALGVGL
The experiment in a line: Antagonist activity against human adenosine A2B receptor expressed in CHO cells assessed as inhibition of NECA-induced cAMP production at 1 uM by scintillation counting method. The class given is functional, cell-based. The gist of the method: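 hA2B-transfected CHO cells (1 × 10⁶ cells/assay) in buffered saline-glucose medium with 2 IU/mL adenosine deaminase and Ro 20-1724, preincubated 10 min at 37 °C, stimulated with 200 nM NECA; test compounds at 1 μM, reported as percent inhibition. Stopped with cold 6% TCA, ether-extracted; cAMP measured by competition binding with [3H]cAMP and beef adrenal binding protein.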
(In general: cAMP levels reflect the balance of adenylyl cyclase and phosphodiesterase activity.)

The target in assay [3] is T2, Adenosine receptor A3 (Homo sapiens, UniProt P0DMS8).
T2 sequence (P0DMS8 whole entry): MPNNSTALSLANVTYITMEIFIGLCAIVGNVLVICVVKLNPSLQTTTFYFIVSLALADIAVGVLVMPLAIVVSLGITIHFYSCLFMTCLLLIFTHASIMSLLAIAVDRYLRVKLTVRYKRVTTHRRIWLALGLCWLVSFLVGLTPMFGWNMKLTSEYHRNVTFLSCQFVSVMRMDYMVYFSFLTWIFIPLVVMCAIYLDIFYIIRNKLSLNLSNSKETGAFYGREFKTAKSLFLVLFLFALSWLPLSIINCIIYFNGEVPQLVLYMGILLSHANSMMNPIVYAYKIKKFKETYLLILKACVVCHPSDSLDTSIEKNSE
In words: Antagonist activity against human adenosine A3 receptor expressed in CHO cells assessed as blockade of Cl-IB-MECA-induced inhibition of forskolin-induced cAMP production by scintillation counting method. The class given is functional, cell-based. The gist of the method: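 hA3-transfected CHO cells (1 × 10⁶ cells/assay) in buffered medium pH 7.4 with 2 IU/mL adenosine deaminase and Ro 20-1724, preincubated 10 min at 37 °C; antagonists tested against 100 nM Cl-IB-MECA. Stopped with cold TCA; cAMP measured by [3H]cAMP competition binding with adrenal binding protein. IC50 from sigmoid nonlinear regression, mean of four experiments.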

In assay [4] the target is T2, Adenosine receptor A3. In words: Displacement of [125I]AB-MECA from human adenosine A3 receptor expressed in CHO cell membranes incubated for 120 mins by scintillation counting method. The gist of the method: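 Membranes from hA3-CHO cells (50 μg protein/assay), pretreated with 2 IU/mL adenosine deaminase. Incubated with 0.5 nM [125I]AB-MECA in 50 mM Tris HCl, 10 mM MgCl2, 1 mM EDTA, pH 7.4, with six to eight compound concentrations; percent inhibition taken at 1 μM. Ki from IC50 by Cheng–Prusoff, means of four assays in duplicate.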

The target of assay [5] is T3, Adenosine receptor A1 (Homo sapiens) (UniProt P30542).
T3 sequence (whole entry): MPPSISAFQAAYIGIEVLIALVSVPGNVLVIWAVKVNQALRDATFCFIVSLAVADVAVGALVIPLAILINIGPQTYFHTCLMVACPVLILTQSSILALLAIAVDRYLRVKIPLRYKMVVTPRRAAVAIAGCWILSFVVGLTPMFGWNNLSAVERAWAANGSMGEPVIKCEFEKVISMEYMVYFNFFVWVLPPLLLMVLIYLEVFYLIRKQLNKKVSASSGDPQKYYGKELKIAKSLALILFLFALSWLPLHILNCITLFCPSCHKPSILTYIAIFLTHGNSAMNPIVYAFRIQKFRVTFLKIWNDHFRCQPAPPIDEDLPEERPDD
The experiment in a line: Displacement of [3H]DPCPX from human adenosine A1 receptor expressed in CHO cell membranes at 1 uM incubated for 120 mins by scintillation counting method. The method, boiled down:
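Membranes from hA1-CHO cells (50 μg protein/assay), pretreated with adenosine deaminase 2 IU/mL, 30 min at 37 °C. Incubated with 1 nM [3H]DPCPX in 50 mM Tris HCl pH 7.4 for 120 min at 25 °C. Nonspecific binding defined with 1 μM DPCPX. Test compounds at 1 μM, reported as percent inhibition. Separation by GF/B filtration; read by scintillation counting.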

Usually inhibition stands for the relative decrease from the control value, in per cent. For orientation: IC50 means the midpoint of a concentration-inhibition curve. The term Ki denotes a measure of affinity in units of concentration, obtained from inhibition or displacement. Low values mean tighter binding, high ones weaker binding.

Sequence of Adenosine receptor A2a (Homo sapiens) (P29274 whole entry): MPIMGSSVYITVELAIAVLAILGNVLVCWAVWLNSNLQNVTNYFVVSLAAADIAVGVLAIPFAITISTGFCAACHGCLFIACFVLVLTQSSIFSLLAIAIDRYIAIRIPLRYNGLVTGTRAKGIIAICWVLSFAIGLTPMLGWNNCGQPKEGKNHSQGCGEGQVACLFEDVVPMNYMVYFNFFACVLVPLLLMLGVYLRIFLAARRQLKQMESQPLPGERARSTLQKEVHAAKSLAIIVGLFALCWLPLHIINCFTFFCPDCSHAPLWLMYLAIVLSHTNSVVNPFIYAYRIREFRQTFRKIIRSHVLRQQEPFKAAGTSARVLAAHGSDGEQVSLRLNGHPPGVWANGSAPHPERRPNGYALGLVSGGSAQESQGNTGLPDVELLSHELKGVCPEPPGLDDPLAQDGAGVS

On to `Cc1nc2sc(-c3ccccc3)nc2c(=O)[nH]1`, for which the inhibition in assay [1] was determined as 1%; in assay [2], 1%; in assay [5], 11%. Also, at Adenosine receptor A3 [3], the IC50 came out at 0.221 µM. The same compound displayed a Ki on Adenosine receptor A3 [4] of 0.085 µM.

As to `Cc1nc2sc(-c3ccc(Cl)cc3)nc2c(=O)[nH]1`, the inhibition in assay [1], in assay [2] and in assay [5] was 1% throughout. Moreover, on Adenosine receptor A3 [3], the IC50 turned out to be 0.042 µM. The Ki at Adenosine receptor A3 [4] was 0.018 µM.

For the origin of these results see ChEMBL document CHEMBL3414467, “Exploring the 7-oxo-thiazolo[5,4-d]pyrimidine core for the design of new human adenosine A3 receptor antagonists. Synthesis, molecular modeling studies and pharmacological evaluation” (Eur J Med Chem, 2015).
